Compound activity (PubChem)
Compounds with a hit are over-represented: about 1.5% of the library has one in this group of screens.
SUMO Mot1 rescue = blocks SUMOylation pathway, rescuing yeast Mot1-301 growth. S. cerevisiae Mot1-301 growth rescue, ATP luminescence, 38.5C; percent above DMSO median, 100 means doubled. growth rescue, % at 18.8 µM. 1% of 320,000 active;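 active = every valid replicate shows activation above 250% relative to neutral control wells; inactive = the rest, any valid replicate at or below 250%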;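 also: OY570 slx delta 5 strain wells were the positive control but not used for scaling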
C2C12 statin = suppressors of simvastatin-induced myotoxicity in C2C12 myotubes; ATP luminescence, 48 h; scaled: DMSO 0, geranylgeraniol control 100; rescue of ATP level, % at 7.49 µM; 0.78% of 330,000 active; AID 602340;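 active = mean ATP rescue above about 67%, or every replicate alone reaching that limit, limit read from the data, passing the limit was not always enough; inconclusive = no clear call, values can overlap the other calls; inactive = mean under the limit and some replicate under it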;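 also: myotubes were challenged with 10 µM simvastatin during compound exposure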
Cneo AK release = causes C. neoformans cell lysis; adenylate kinase release luminescence, 4 h; normalised: neutral wells 0, clomiphene wells 100; lysis activity, % at 15 µM; 0.2% of 360,000 active;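 active = mean lysis activity across replicates of at least 80%, whatever share of replicates individually reach that level; inactive = mean lysis activity below 80%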
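Schedule: static 4 h at 37 °C with compound, 1 h detection; system: C. neoformans cells; benchmarks: Clomiphene as positive control; buffer or medium: fresh YPD medium; measure: luminescence rise reflecting yeast cell lysis; measured by: luminescent adenylate kinase detection reagent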
An asterisk follows results filed as active; ? = inconclusive; nt = not tested or not shown; ! = not active in a repeat.

SMILES	SUMO Mot1 rescue	C2C12 statin	Cneo AK release
CCOC(=O)C1(Cc2ccccc2C)CCCN(C(=O)CCc2cccnc2)C1 (configuration not stated)	782*	nt	nt
O=C(c1ccc([N+](=O)[O-])o1)N1CCN(c2nc3ccc(F)cc3s2)CC1	-40	68*	0
CO[C@@H]1CN(C)C(=O)c2ccc(NC(=O)Nc3ccccc3)cc2OC[C@H](C)N(C(C)=O)C[C@@H]1C	nt	-14	4
COC(=O)Cn1cc(C(=O)OC)c2ccccc21	8	98*	-5
C[C@@H]1CN([C@@H](C)CO)C(=O)c2cccc(NS(=O)(=O)c3ccccc3)c2O[C@@H]1CN(C)Cc1ccc(Oc2ccccc2)cc1	nt	10	8
CC(=O)c1cccc(NC(=O)CN(c2ccc(F)cc2)S(C)(=O)=O)c1	-3	4	-4
CC(C)N1C(=O)CCC1C(=O)N1CCN(c2ccc(F)cc2)CC1 (configuration not stated)	3	0	0
C[C@H](NC(=O)C[C@H]1CC[C@H](NC(=O)Cc2ccccn2)[C@H](CO)O1)c1ccccc1	nt	-3	0
Cc1ccc(-c2cc(C(F)F)n3ncc(C(=O)Nc4c(C)nn(Cc5ccccc5Cl)c4C)c3n2)cc1	0	80*	0
C[C@H]1CN([C@@H](C)CO)C(=O)c2cc(C#CC3CCCCC3)cnc2O[C@@H]1CN(C)C	nt	-4	nt
N#Cc1c2n(c3c(=O)n(Cc4ccc(Cl)cc4)cnc13)CCCCC2	19	95*	4
COC(CNC(=O)C(=O)NCC1OCCN1C(=O)c1ccc(Cl)cc1)OC (configuration not stated)	7	-4	3
CCCC(=O)Nc1ccc2c(c1)OC[C@@H](C)N(C(=O)CN(C)C)C[C@H](C)[C@H](OC)CN(C)C2=O	nt	0	0
CO[C@@H]1CN(C)C(=O)c2ccc(NC(=O)c3ccc(F)cc3)cc2OC[C@@H](C)N(C(C)=O)C[C@@H]1C	nt	-1	2
Cc1cc(O)c(C(=O)Cc2csc(C)n2)c(O)c1	96	1	-1
COc1ccccc1C(=O)NCCC(=O)N(C)CC(=O)Nc1ccc(C)cc1	-6	-14	10
COc1ccc(C(=O)Sc2ccc(C)cc2)cc1OC	nt	16	-4
C[C@@H]1CCCCO[C@@H](CN(C)S(=O)(=O)c2ccc(F)cc2)[C@@H](C)CN([C@@H](C)CO)C(=O)c2cc(NC(=O)c3ccccc3)ccc2O1	nt	nt	-3
COc1ccc(Cc2nc(C(=O)Nc3ccc(OC)cc3)cs2)cc1	17	122*	-2
O=C(O)CCCCCN1C(=O)/C(=C\c2ccc(-c3ccc(Cl)cc3)o2)SC1=S	-9	133*	21
CO[C@H]1CN(C)C(=O)c2cc(NC(=O)NC(C)C)ccc2OC[C@H](C)N(Cc2ccc(-c3ccccn3)cc2)C[C@H]1C	nt	5	0
COc1ccccc1-c1ccc([C@@H]2[C@@H](C#N)N(C(=O)C3CC3)[C@@H]2CO)cc1	nt	-4	1
O=[N+]([O-])c1cccc(C2NCC(c3ccccc3Cl)c3c2[nH]c2ccccc32)c1 (configuration not stated)	564*	nt	nt
O=C(C[C@@H]1C=C[C@H](NS(=O)(=O)c2ccccc2)[C@H](CO)O1)N1CCc2ccccc2C1	nt	2	-2
C[C@H]1CN([C@@H](C)CO)C(=O)Cc2cc(NS(=O)(=O)c3ccccc3)ccc2O[C@@H]1CN(C)C	nt	-8	5
SMILES	SUMO Mot1 rescue	C2C12 statin	Cneo AK release
C[C@H](CO)N1C[C@H](C)[C@H](CN(C)S(=O)(=O)c2cn(C)cn2)Oc2ncc(/C=C/c3ccccc3)cc2C1=O	nt	16	97*!
C[C@H](CO)N1C[C@H](C)[C@@H](CN(C)S(=O)(=O)c2cccs2)Oc2ccc(NS(=O)(=O)c3ccc(F)cc3)cc2CC1=O	nt	43	59
Cn1c(=O)c2c(-c3ccccc3)n(Cc3cccnc3)cc2n(C)c1=O	290*	nt	4
Cc1ccccc1N(CC(=O)NC1CCCC1)C(=O)CS(=O)CC(=O)Nc1ccc2c(c1)OCO2 (configuration not stated)	9	127*	0
C[C@@H]1CN([C@H](C)CO)C(=O)c2cc(NS(=O)(=O)c3ccc(Cl)cc3)ccc2O[C@@H]1CN(C)Cc1ccc(C(=O)Nc2ccccc2N)cc1	nt	97*	1
CC(C)(C)OC(=O)N1CCC(Cc2cc(-c3ccc(Cl)cc3)no2)(C(=O)O)CC1	10	-5	3
O=c1[nH]c(-c2ccncc2)nc2ccccc12	-3	10	1
CCn1c(CNc2ccc(F)cc2)nnc1SCC(=O)Nc1ccc(OC)cc1	7	119*	1
COCCNC(=O)CSc1nc2ccccc2c2nc(C)nn12	11	124*	-1
Cc1ccc(S(=O)(=O)n2nc(-c3ccco3)nc2SCc2ccccc2)cc1	134	109*	1
COc1ccc(NC(=O)Nc2ccc3c(c2)[C@@H]2C[C@H](CC(=O)NCc4ccccn4)O[C@H](CO)[C@@H]2O3)cc1	nt	3	19
CN(C)C(=O)Nc1ccccc1CC[N+](=O)[O-]	3	9	-1
O=C(Nc1ccc(Cl)cc1)N[C@H]1CC[C@@H](CCn2cc(Cc3ccccc3)nn2)O[C@H]1CO	nt	-1	-4
O=C(c1ccc(F)cc1)N1CCCCN2[C@H](CO)[C@H](c3ccc(-c4ccc(F)cc4)cc3)[C@@H]2C1	nt	nt	-2
COCCCNC(=O)c1c(N)n(-c2cccc(S(N)(=O)=O)c2)c2nc3ccccc3nc12	-5	-2	-1
COc1cc(C(=O)COC(=O)CNC(=O)C2CCCCC2)cc(OC)c1OC	270*	1	0
CC/C(=N\O)c1ccc(OC)c(OC)c1	1	nt	2
CC(C)CC#Cc1cnc2c(c1)C(=O)N([C@@H](C)CO)C[C@@H](C)[C@@H](CN(C)C(=O)c1ccc(F)cc1)O2	nt	-6	2
O=C(Nc1ccc2c(c1)oc1ccc(S(=O)(=O)N3CCCC3)cc12)C1CC1	2	10	-3
O=C(N[C@H]1CC[C@@H](CCNC(=O)C2CCC2)O[C@H]1CO)c1ccncc1	nt	1	-2
O=C1C(c2ccc(F)cc2)N(C2CCCCC2)C(=O)CN1C1CCCC1 (configuration not stated)	3	-3	2
CCN1CCN(c2nc3sc4c(c3c3ncnn23)CC(C)CC4)CC1 (configuration not stated)	3	126*	-1
C[C@@H]1CCCCO[C@@H](CN(C)S(C)(=O)=O)[C@@H](C)CN([C@@H](C)CO)C(=O)c2cc(NS(C)(=O)=O)ccc2O1	nt	nt	55
O=C(NCCc1ccccc1)c1cccc([N+](=O)[O-])c1	514*	-11	1
CSc1cc(-c2ccc(Cl)cc2)c(C(=O)N2CCCC2)s1	-12	126*	5
